sPLA2-III inh = Inhibits HGIII-sPLA2 liposome hydrolysis, primary screen; Q9NZ20; QFRET BODIPY PC-A2 liposome hydrolysis, fluorescence; inhibition, % at 12.2 µM; 370,000 tested, 0.56% active; AID 743126;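 active = inhibition above mean plus 3 SD of compounds lying within the high and low control bounds, cut at about 19% in these data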
TbMetRS inhib = Trypanosoma brucei MetRS inhibition | purified T. brucei MetRS, ATP depletion, Kinase-Glo luminescence | inhibition, % at 11.9 µM | 360,000 tested, 0.4% active | AID 624268;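 active = inhibition above a per-plate cutoff of the control wells' mean inhibition plus 3 SD, cut at about 5.5% in these data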
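System: purified T. brucei MetRS enzyme / Detection: Kinase-Glo luciferase luminescence reporting remaining unconsumed ATP / Medium: HEPES buffer with MgCl2, KCl, DTT, spermine, BSA, pyrophosphatase / Replication: singlicate, one well per compound / Evaluation: percent inhibition relative to median high and low control wells / Schedule: 2 h aminoacylation at 25 °C after 15 min preincubation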
DAGLB inh = blocks human DAGLB lipase activity. Q8NCG7. HEK293T DAGLB membrane lysate, EnzChek fluorogenic substrate. inhibition, % at 5.17 µM. 340,000 tested, 0.059% active; in the data active = inhibition above about 34%
PLCb3 inh = inhibitors of human phospholipase C beta3; AID 720704; Purified PLC-beta3, fluorogenic substrate, fluorescence; 370,000 tested, 0.18% active; inhibition, % at 12.2 µM; Q01970
PLCg1 inh = PLC-gamma1 (human) inhibition, primary screen; 370,000 tested, 0.84% active; AID 720700; P19174; purified PLC-gamma1, fluorogenic substrate, fluorescence; inhibition, % at 12.2 µM; in the data active = inhibition above about 9.5%
Target sequence (P19174 whole entry, looked up): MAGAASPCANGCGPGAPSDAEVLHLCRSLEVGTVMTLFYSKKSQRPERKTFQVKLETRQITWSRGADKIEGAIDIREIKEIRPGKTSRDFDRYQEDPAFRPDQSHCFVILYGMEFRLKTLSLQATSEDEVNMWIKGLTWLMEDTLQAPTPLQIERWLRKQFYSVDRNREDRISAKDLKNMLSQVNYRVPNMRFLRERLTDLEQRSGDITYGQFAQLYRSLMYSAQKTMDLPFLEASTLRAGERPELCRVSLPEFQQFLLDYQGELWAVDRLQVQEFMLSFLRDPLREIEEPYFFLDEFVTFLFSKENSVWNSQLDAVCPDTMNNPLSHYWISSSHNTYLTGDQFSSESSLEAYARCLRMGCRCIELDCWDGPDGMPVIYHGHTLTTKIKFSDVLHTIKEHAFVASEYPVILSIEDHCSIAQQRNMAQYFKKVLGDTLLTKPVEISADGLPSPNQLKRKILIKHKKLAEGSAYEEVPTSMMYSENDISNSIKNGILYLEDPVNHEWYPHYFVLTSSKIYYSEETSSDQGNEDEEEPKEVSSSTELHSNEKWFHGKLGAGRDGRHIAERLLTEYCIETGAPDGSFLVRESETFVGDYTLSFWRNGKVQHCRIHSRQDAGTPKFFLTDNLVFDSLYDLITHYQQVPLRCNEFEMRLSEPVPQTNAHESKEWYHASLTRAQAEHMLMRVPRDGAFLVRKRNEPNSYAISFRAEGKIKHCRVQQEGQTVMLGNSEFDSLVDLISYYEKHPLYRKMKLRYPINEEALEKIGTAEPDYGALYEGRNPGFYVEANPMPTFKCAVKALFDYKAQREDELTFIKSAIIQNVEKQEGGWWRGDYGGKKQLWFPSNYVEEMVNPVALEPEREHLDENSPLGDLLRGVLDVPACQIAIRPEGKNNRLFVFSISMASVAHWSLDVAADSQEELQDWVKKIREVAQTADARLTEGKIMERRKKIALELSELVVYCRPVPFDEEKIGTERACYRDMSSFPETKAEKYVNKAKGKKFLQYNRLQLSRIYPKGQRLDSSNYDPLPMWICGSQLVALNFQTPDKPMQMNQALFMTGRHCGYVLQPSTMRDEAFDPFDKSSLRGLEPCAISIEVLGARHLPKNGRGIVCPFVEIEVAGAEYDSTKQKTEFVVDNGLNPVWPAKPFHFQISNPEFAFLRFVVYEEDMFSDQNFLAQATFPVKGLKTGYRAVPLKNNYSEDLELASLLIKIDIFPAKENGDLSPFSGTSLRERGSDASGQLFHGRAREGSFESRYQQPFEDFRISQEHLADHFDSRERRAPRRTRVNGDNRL
PLCgamma1 ctr = counter-screen for PLC-beta3 inhibitors: inhibitors of human PLC-gamma1; shares compounds with PLCg1 inh; inhibition, % at 12.3 µM; 3,300 tested, 3.1% active; purified PLC-gamma1, fluorogenic substrate, fluorescence; AID 743258; in the data active = inhibition above about 9.5%
PLCbeta3 conf = human PLC-beta3 inhibition, confirmation. shares compounds with PLCg1 inh. purified PLC-beta3, fluorogenic substrate fluorescence. inhibition, % at 12.3 µM. 3,300 tested, 1% active. AID 743261
Each line names hits and unclear results; the compound was inactive in the other large screens (follow-up assays come after a bar, where shown). The list is not random: actives were taken first. Their share in the collection is about 1.9%. Rule as the data show it, unless noted: active = inhibition above about 11%; inactive = the rest.

Clc1ccccc1N1CCN(C2=Nc3ccccc3Sc3ccccc32)CC1	none (no result: TbMetRS inhib, DAGLB inh)
CN(C)S(=O)(=O)c1ccc(C(=O)NCCSc2ccc(Br)cc2)cc1	PLCg1 inh 10.4 | PLCgamma1 ctr inactive | PLCbeta3 conf inactive
CC(NC(=O)CCn1nc(-c2ccc(Cl)cc2)ccc1=O)c1ccccc1 (stereo not given)	PLCg1 inh 10.2 | PLCgamma1 ctr inactive | PLCbeta3 conf inactive
CC1=C(C)CC(C(=O)NNC(=O)c2ccccc2)C(C(=O)O)C1 (stereo not given)	PLCg1 inh 11.2 | PLCgamma1 ctr inactive | PLCbeta3 conf inactive
Cc1ccsc1/C=C1\SC(N)=NC1=O	PLCg1 inh 10.1 | PLCgamma1 ctr inactive | PLCbeta3 conf inactive
Cn1c(=O)c2[nH]c(SCC(=O)N3CCN(c4cccc(C(F)(F)F)c4)CC3)nc2n(C)c1=O	none (no result: TbMetRS inhib, DAGLB inh)
CCC(CC)C(=O)Nc1c2c(nn1-c1ccc(OC)cc1)CS(=O)C2 (stereo not given)	PLCg1 inh 11.9 | PLCgamma1 ctr inactive | PLCbeta3 conf inactive
CCCCCCCOC(=O)C[N+](C)(C)CCOC1CC2CCC1(C)C2(C)C (stereo not given)	PLCg1 inh 9.9 | PLCgamma1 ctr inactive | PLCbeta3 conf inactive
CCc1ccc(C2(C)SC(NC(C)=O)=NN2C(C)=O)cc1 (stereo not given)	PLCg1 inh 13.0 | PLCgamma1 ctr inactive | PLCbeta3 conf inactive
C#CCN1CC(N(C)CCOC(=O)CCCc2ccccc2)CS1(=O)=O (stereo not given)	none (no result: TbMetRS inhib, DAGLB inh)
CCC(C)[C@H](NC(=O)[C@@H]1Cc2ccccc2CN1)C(=O)NCc1ccc(C)cc1 (stereo not given in full)	PLCg1 inh 9.8 | PLCgamma1 ctr inactive | PLCbeta3 conf inactive
Cc1cc2c(c(=O)n1Cc1ccccn1)C(C(C)C)C(C#N)=C(N)O2 (stereo not given)	none
CNc1ncc(C(=O)C(C)(C)C)s1	PLCg1 inh 11 | PLCgamma1 ctr inactive | PLCbeta3 conf inactive
Nc1ccc(C(=O)N/N=C\C=C\c2cccc([N+](=O)[O-])c2)cc1	PLCb3 inh 16, PLCg1 inh 15 | PLCgamma1 ctr inactive | PLCbeta3 conf inactive
CC(C)N1CCCCC(NC(=O)c2ccc(Br)cc2)C1=O (stereo not given)	none (no result: TbMetRS inhib, DAGLB inh)
O=C(COC(=O)c1cccs1)Nc1cccc(S(=O)(=O)N2CCOCC2)c1	none
O=C1[C@H]2[C@@H](c3ccccc3)N[C@]3(CCCN(Cc4ccco4)C3=O)[C@H]2C(=O)N1Cc1ccccc1	none
O=C(C(=O)N1CCC(CNC(=O)c2cccs2)CC1)c1cc2ccccc2o1	none (no result: TbMetRS inhib, DAGLB inh)
O=C(O)COc1ccccc1C=NNC(=O)Cc1cc(=O)[nH][nH]1	none (no result: TbMetRS inhib, DAGLB inh)
Cc1ccc(CC2CC(=O)N(c3nc4ccccc4n3C)C2=O)cc1 (stereo not given)	PLCg1 inh 12.2 | PLCgamma1 ctr inactive | PLCbeta3 conf inactive
COc1ccc(CNC(=O)C(C)Cc2ccccc2)cc1O (stereo not given)	PLCg1 inh 11.7 | PLCgamma1 ctr inactive | PLCbeta3 conf inactive
O=C(CCNC(=O)c1ccccc1Cl)Nc1ccc(Br)c(C(F)(F)F)c1	none
COC(=O)[C@]12C[C@H](CC(=O)NCc3cccc4ccccc34)C(=O)N(CCc3ccc(OC)c(OC)c3)C1=C[C@H](C(C)(C)C)O[C@@H]2C	none (no result: TbMetRS inhib, DAGLB inh)
O=C(Nc1ccc(N=Nc2ccccc2)cc1)c1cccc(Cl)c1	PLCg1 inh 11.5 | PLCgamma1 ctr inactive | PLCbeta3 conf inactive
O=C(NC1CCCC1)C(c1cccnc1)N(C(=O)c1csnn1)c1ccc(F)cc1 (stereo not given)	PLCg1 inh 9.7 | PLCgamma1 ctr inactive | PLCbeta3 conf inactive
CCCCN1CCN(C(=O)c2cn(C(C)c3ccccc3)nn2)CC1 (stereo not given)	none (no result: TbMetRS inhib, DAGLB inh)
C[C@H]1COc2cccc(N3CCCC3)c2S(=O)(=O)N1	none (no result: TbMetRS inhib, DAGLB inh)
CC(=O)c1ccc(N(C(=O)c2csnn2)C(C(=O)NC2CCCC2)c2ccccc2)cc1 (stereo not given)	PLCg1 inh 10.9 | PLCgamma1 ctr inactive | PLCbeta3 conf inactive
COC(=O)c1ccc2c(=O)n(CCCCCC(=O)NC3CCCCC3)c(=O)[nH]c2c1	none (no result: TbMetRS inhib, DAGLB inh)
O=C(Nc1ccc(F)cc1F)c1cc(-c2ccc(Cl)cc2)nc2ccccc12	none (no result: TbMetRS inhib, DAGLB inh)
Cc1ccc(C(=O)N2CCN(S(=O)(=O)c3ccc(C)c([N+](=O)[O-])c3)C2)cc1	PLCg1 inh 10.5 | PLCgamma1 ctr inactive | PLCbeta3 conf inactive
CC(=O)c1cc(-c2ccc(F)cc2)n(CCC(=O)NC(C)(C)C)c1C	PLCg1 inh 21.4 | PLCgamma1 ctr inactive | PLCbeta3 conf inactive
C[C@@H]1OC(C2CCCCC2)N(C)[C@H]2C[C@H]3c4[nH]c5c(-c6ccccc6)cccc5c4CCN3C(=O)[C@@H]12 (stereo not given in full)	none (no result: TbMetRS inhib, DAGLB inh)
Cc1ccc(CN2CC(C(=O)N(CC(C)C)c3c(N)n(Cc4ccccc4)c(=O)[nH]c3=O)CC2=O)cc1 (stereo not given)	PLCg1 inh 10.0 | PLCgamma1 ctr inactive | PLCbeta3 conf inactive
CCOC(=O)n1c(=O)n(Cc2ccc(Cl)cc2Cl)c2ccccc21	PLCg1 inh 10.4 | PLCgamma1 ctr inactive | PLCbeta3 conf inactive
O=C(NCCc1ccc(F)cc1)c1cc2ccccn2n1	none (no result: TbMetRS inhib, DAGLB inh)
O=C1N2CCc3ccccc3C2CS(=O)(=O)N1CCc1ccccc1 (stereo not given)	none (no result: TbMetRS inhib, DAGLB inh)
O=C(NCCN1CCC(Cc2ccccc2)CC1)C1CCCN(S(=O)(=O)c2ccccc2[N+](=O)[O-])C1 (stereo not given)	none (no result: TbMetRS inhib, DAGLB inh)
COc1cccc(OC)c1C(=O)Nc1ccc2c(c1)OCCO2	none
O=C(O)CC(C(=O)Nc1cccc(C(F)(F)F)c1)C1CCCO1 (stereo not given)	PLCg1 inh 15.6 | PLCgamma1 ctr inactive | PLCbeta3 conf inactive
CCN(CC)S(=O)(=O)c1ccc(/C=C/C(=O)Nc2ccccc2N2CCOCC2)cc1	PLCg1 inh 9.6 | PLCgamma1 ctr inactive | PLCbeta3 conf inactive
COc1cc(NS(=O)(=O)c2ccc(NC(=O)NC3CCCCC3)cc2)nc(OC)n1	PLCg1 inh 10.3 | PLCgamma1 ctr inactive | PLCbeta3 conf inactive
O=C(c1cccc(S(=O)(=O)N2CCCCC2)c1)N(CCc1ccccc1)Cc1ccccc1	none
CS(=O)(=O)N(CC(=O)NCCSCc1ccccc1Cl)c1ccc(F)cc1	PLCg1 inh 12.7 | PLCgamma1 ctr inactive | PLCbeta3 conf inactive
CSc1ccccc1NC(=O)CN(C)C(=O)/C=C/c1ccccc1	PLCg1 inh 10.1 | PLCgamma1 ctr inactive | PLCbeta3 conf inactive
Cc1ccc(Cn2nnc3c(=O)[nH]c(C4CCN(S(=O)(=O)c5ccc(F)cc5)CC4)nc32)cc1	PLCg1 inh 9.8 | PLCgamma1 ctr inactive | PLCbeta3 conf inactive
NCCCC[C@@H](C(=O)N1CCNCC1)n1cc([C@@H](N)CC(N)=O)nn1	none
O=S(=O)(c1ccc(Cl)cc1)c1cnc2ccccc2n1	PLCg1 inh 9.6 | PLCgamma1 ctr 11.6 | PLCbeta3 conf inactive
Cc1ccccc1Cn1cc(COC(=O)N(C)Cc2ccccc2)nn1	none (no result: TbMetRS inhib, DAGLB inh)
Cc1cc(C)cc(N(CC(=O)NCc2ccco2)C(=O)CCC(=O)Nc2ccccn2)c1	PLCg1 inh 10.9 | PLCgamma1 ctr inactive | PLCbeta3 conf inactive
Cc1onc(-c2ccccc2)c1NC(=O)N(CCC(=O)O)Cc1ccccc1	none (no result: DAGLB inh)
CC(=O)Nc1ccc(NC(=O)CCOc2ccccc2C)cc1	none
